Only some compounds are listed: those with a hit (about 3% of all), similar ones and a draw of the others.
esBAF inh = Bmi1 luciferase reporter increase in mESCs, primary screen, esBAF inhibitor project, mouse ES cells, Bmi1 luciferase knock-in, single point; 24 h; 100% = twice the neutral-well signal; reporter increase, % at 12.5 µM; hit rate 2% among 350,000; in the data active = activation above about 40%; inconclusive = no clear call, values can overlap the other calls;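 also: 0% = median of the plate's neutral control wells and 100% = double that signal; a rise in the Bmi1 reporter signal indicates esBAF inhibition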
NSD2 inh = NSD2 histone methyltransferase inhibitors, primary screen, biochemical, AlphaScreen, single concentration, set 2. NSD2 peptide methylation, 120 min. hit rate 0.54% among 310,000. Histone-lysine N-methyltransferase NSD2 (Homo sapiens), O96028. inhibition, % at 12.5 µM. AID 743445, 2014; in the data active = inhibition above about 50%
Target sequence (O96028 whole entry, looked up): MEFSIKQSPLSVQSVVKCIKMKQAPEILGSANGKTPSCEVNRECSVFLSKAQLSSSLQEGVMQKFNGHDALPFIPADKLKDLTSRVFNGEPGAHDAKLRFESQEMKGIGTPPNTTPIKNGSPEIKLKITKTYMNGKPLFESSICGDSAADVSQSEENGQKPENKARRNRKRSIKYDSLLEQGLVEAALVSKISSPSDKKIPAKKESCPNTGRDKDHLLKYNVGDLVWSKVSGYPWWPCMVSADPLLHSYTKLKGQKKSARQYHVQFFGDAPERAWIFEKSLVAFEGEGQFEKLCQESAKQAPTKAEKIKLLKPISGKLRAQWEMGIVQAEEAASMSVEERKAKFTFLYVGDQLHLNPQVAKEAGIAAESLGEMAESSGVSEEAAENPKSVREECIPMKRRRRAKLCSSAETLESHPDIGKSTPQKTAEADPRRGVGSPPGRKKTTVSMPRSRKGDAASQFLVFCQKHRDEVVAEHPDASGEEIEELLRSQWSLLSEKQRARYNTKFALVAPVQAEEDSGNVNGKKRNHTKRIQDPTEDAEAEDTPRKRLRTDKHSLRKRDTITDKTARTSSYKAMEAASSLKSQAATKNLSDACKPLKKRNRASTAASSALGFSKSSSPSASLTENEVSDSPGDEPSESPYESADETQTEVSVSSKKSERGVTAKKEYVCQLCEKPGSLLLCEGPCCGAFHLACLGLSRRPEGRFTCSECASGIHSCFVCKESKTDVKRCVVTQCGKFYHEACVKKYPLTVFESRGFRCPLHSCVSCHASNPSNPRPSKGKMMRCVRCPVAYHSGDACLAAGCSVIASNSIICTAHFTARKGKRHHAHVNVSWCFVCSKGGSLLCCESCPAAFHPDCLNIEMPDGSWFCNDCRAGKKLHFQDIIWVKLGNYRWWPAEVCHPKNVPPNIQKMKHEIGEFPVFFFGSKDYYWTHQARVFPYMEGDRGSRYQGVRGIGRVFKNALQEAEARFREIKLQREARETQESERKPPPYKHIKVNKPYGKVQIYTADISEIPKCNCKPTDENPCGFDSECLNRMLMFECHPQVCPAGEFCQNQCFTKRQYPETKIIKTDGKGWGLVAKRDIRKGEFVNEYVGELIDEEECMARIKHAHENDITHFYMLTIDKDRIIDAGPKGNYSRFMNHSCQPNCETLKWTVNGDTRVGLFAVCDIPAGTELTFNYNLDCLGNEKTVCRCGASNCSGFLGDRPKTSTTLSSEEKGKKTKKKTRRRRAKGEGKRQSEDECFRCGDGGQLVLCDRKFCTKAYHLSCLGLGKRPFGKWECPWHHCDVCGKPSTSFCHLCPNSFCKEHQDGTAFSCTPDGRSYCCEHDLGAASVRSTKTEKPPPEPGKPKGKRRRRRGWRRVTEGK
Casp6 inh = human caspase-6 inhibitors, primary screen, biochemical, VEID-R110 fluorescence, single point, set 2. purified caspase-6, Z-VEID-R110 cleavage fluorescence. inhibition, % at 12.5 µM. hit rate 0.53% among 350,000;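 active = mean inhibition across replicates at least about 35%, with every replicate also reaching that limit, limit read from the data; inconclusive = only one of the two criteria met; inactive = neither criterion met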;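 also: 0% = median of neutral control wells and 100% = no fluorescence left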
MITF TRPM1 HTS = activators of MITF-driven TRPM1 promoter reporter, primary screen, cell-based, SK-MEL-5, luciferase, single point; hit rate 0.75% among 300,000; activation, % at 12.5 µM; SK-MEL-5 TRPM1-promoter luciferase, 24 h; % of positive control, neutral wells = 0;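 active = mean activation of at least 80% with every replicate also reaching 80%; inconclusive = mean reaches 80% but some replicate falls short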;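 also: 0% = neutral control wells and 100% = parthenolide positive control wells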
Xi reactivation = activators of inactive X chromosome reactivation, primary screen, imaging, XiGFP fibroblasts, GFP high-content imaging, set 2; XiGFP mouse fibroblasts, % GFP-positive cells imaging, 3 d; cells co-treated with 5-aza-dC sensitizer; scaled so ellipticine positive control = 100%; activation, % at 7.58 µM; AID 743238, 2013; hit rate 0.055% among 360,000;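 active = mean normalized replicate activation at least 10% and every replicate at or above 10%; inconclusive = only one of the two criteria met; inactive = mean below 10% and not all replicates reach 10%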;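 also: 0% = median of on-plate neutral control wells and 100% = ellipticine 6 µM median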
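System: 68-5-11 XiGFP fibroblast line | Buffer or medium: DMEM containing 5-aza-dC | Compound: Single point | Times: Compounds 3 days, fix/stain 15 min at room temperature | Benchmarks: Positive control ellipticine, 6 µM final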
Wnt act = Wnt/beta-catenin pathway activators, primary screen, cell-based, plate reader, single point; Wnt/beta-catenin reporter cell assay, activator; activation, % at 9.35 µM; hit rate 1.2% among 300,000; AID 743398, 2014; in the data active = activation above about 30%, passing the limit was not always enough; inconclusive = no clear call, values can overlap the other calls;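 also: 0% = neutral control wells and 100% = positive control wells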
* = called active by the depositor; ? = inconclusive; / = no result given.

SMILES	esBAF inh	NSD2 inh	Casp6 inh	MITF TRPM1 HTS	Xi reactivation	Wnt act
O=C(NCCc1ccccc1)c1cccc(Br)c1	53.4*	-1.1	-0.7	/	0.0	14.7
CCOC(=O)c1ccc(NC(=O)N2CCCCCC2)cc1	16.5	7.8	4.4	98.4*	-0.1	36.6*
O=C(Nc1ccc(Cl)cc1)N1CCC(c2ccccc2)C1 (configuration not stated)	/	-2.2	2.2	115.8*	0.0	55.8*
CCC(=O)Nc1ccc(-c2ccc(N3CCC(C)CC3)nn2)cc1	48.4*	1.0	/	88.5*	/	/
CC(=O)N1[C@H](CO)[C@@H](c2ccccc2)C12CN(C(=O)CN1CCOCC1)C2	/	/	/	/	0.1	/
Cc1ccc(Sc2c([N+](=O)[O-])c(=O)n(C)c3ccccc23)cc1	-1.4	-1.7	-1.2	/	0.1	32.3*
C[C@@H](O)C#Cc1cnc2c(c1)C(=O)N([C@@H](C)CO)C[C@H](C)[C@H](CN(C)C(=O)Cc1ccccn1)O2	2.7	/	-2.7	/	-1.2	/
O=C(C1CC1)N1C[C@@H]2[C@H](c3ccccc31)[C@@H](CO)N2C(=O)Nc1cccc(F)c1	-2.9	/	-1.1	/	0.0	/
O=C(c1ccccc1)N1CC(=O)N2[C@@H](CO)[C@@H](c3ccc(C#Cc4ccccc4)cc3)[C@@H]2C1	/	/	-2.0	/	0.1	/
COc1ccc(C2=NOC(C)(c3sc(-c4ccc(Cl)cc4)nc3C)C2)cc1 (configuration not stated)	/	/	-3.6	/	0.0	-1.6
COc1ccccc1C(=O)Nc1ccncc1	-2.7	-1.8	0.1	2.9	-0.1	0.6
C[C@@H]1CCCCO[C@H](CN(C)C(=O)CCC(F)(F)F)[C@H](C)CN([C@H](C)CO)C(=O)c2cc(NS(=O)(=O)c3ccccc3)ccc2O1	2.1	/	0.8	/	0.0	/
CCN1C(=O)[C@H]2[C@@H](c3ccc(C)cc3)N3C(=O)N(c4ccc(C)cc4)C(=O)[C@@]3(CC)[C@H]2C1=O	46.8*	/	0.2	5.1	-0.3	4.6
Cc1ccc(SCc2nc(-c3ccncc3)no2)cc1	17.9	-2.5	/	19.9	/	/
Cc1ccc(Nc2ncc3c(n2)CC(C)(C)CC3=O)cc1	/	-3.0	1.1	91.5*	0.2	-0.9
CCN1/C(=C/c2ccc3cc(C)ccc3[n+]2CC)Sc2cc(C)ccc21	-43.1	37.9	-11.7	-85.2	101.5*	0.1
Cc1ccc(C(=O)Nc2cccc(Oc3ccccc3)c2)o1	68.5*	-3.2	/	89.7*	/	/
Cc1ccnc(Nc2nc(-c3ccc(Cl)cc3)cs2)c1	66.9*	-2.2	-0.8	13.0	0.0	5.9
O=C(Nc1nc(=O)c2ccccc2s1)c1ccccc1	/	/	/	23.2	/	39.1*
COc1ccc(-c2csc(NC(=O)CC(C)C)n2)cc1	/	0.6	/	63.7	/	53.2*
O=C(Nc1ccc2c(c1)OCO2)c1noc2c1CCCC2	-2.9	21.0	4.5	8.0	-0.1	38.0*
C/C=C/c1ccc2c(c1)O[C@@H](CN(C)C(=O)CN1CCOCC1)[C@H](C)CN([C@H](C)CO)S2(=O)=O	-5.1	/	1.8	/	-0.5	/
CC(=O)c1sc(NC(=O)c2ccc3c(c2)OCO3)nc1C	23.0	-1.3	-1.7	114.1*	-0.1	39.2*
O=C(Nc1cccc(Cl)c1)OCCOC(=O)Nc1cccc(Cl)c1	-1.9	-0.2	-1.2	11.5	0.3	-5.2
Cc1noc(C)c1COc1ccccc1C(=O)N(C)CC(=O)Nc1ccc(Cl)c(Cl)c1	4.2	-4.9	0.6	23.9	0.0	0.3
SMILES	esBAF inh	NSD2 inh	Casp6 inh	MITF TRPM1 HTS	Xi reactivation	Wnt act
O=C(Nc1ccc(Cl)c(Cl)c1)C1=Cc2ccccc2OC1	56.5*	-1.3	/	75.4	/	2.7
C[C@H](CO)N1C[C@H](C)[C@@H](CN(C)C(=O)Cc2cccnc2)Oc2ncc(-c3ccccc3)cc2C1=O	/	/	2.1	/	-0.7	/
Cc1ccc2nc(NC(=O)CCNS(=O)(=O)c3cccs3)sc2c1	69.6*	-0.2	/	46.4	/	11.9
C[C@H]1CCCCO[C@H](CN(C)S(=O)(=O)c2ccc(Cl)cc2)[C@@H](C)CN([C@@H](C)CO)C(=O)c2cc(NC(=O)c3ccccc3)ccc2O1	6.0	/	-0.5	/	-0.1	/
C=CCNc1nc(C(=O)OCC(=O)Nc2ccc(S(N)(=O)=O)cc2)cs1	-5.8	4.5	3.2	-7.3	1.2	1.7
COc1ccc(NC(=O)Nc2ccccc2F)c(C)c1	/	-2.4	-0.3	38.2	0.3	-3.8
O=S(=O)(c1ccccc1)N1CC2(C1)[C@@H](c1ccccc1)[C@@H](CO)N2CC1CC1	/	/	/	/	0.0	/
OC(c1cccc(F)c1)c1ncc(-c2ccc3ccccc3c2)[nH]1 (configuration not stated)	73.6*	12.8	1.5	/	0.2	1.0
COCC#Cc1cnc2c(c1)C(=O)N([C@@H](C)CO)C[C@H](C)[C@@H](CN(C)C(=O)c1ccc3c(c1)OCO3)O2	2.1	/	-2.0	/	-0.6	/
Cc1ccc(C)c(SCC(=O)NCc2ccco2)c1	/	3.1	/	-5.5	/	/
S=c1[nH]nc(-c2ccncc2)n1/N=C/c1cn(-c2ccccc2)nc1-c1ccccc1	/	-0.7	-0.7	/	-0.1	36.7*
O=C(NC12CC3CC(CC(C3)C1)C2)c1ccc(-c2ccc(Cl)cc2)o1	/	-4.2	-5.3	48.7	-0.1	-1.7
O=C(Nc1cccc(NC(=O)c2cccnc2)c1)c1cccnc1	2.7	23.4	1.1	-11.9	/	/
COC1=C(Nc2ccc(O)cc2)C(=O)c2ccccc2C1=O	/	46.2	14.1	-79.9	-0.1	6.6
CC1(C)Cc2c(sc3nc(-c4cc5ccccc5o4)n(N)c(=O)c23)CO1	48.3*	-11.8	/	129.4*	/	/
CC(=Nc1ccc(C)cc1C)c1sc2ccccc2c1O	/	-10.4	-0.1	64.3	0.1	5.0
CCN(CC)c1ccc(-n2cc3c(=O)n(C)c(=O)n(C)c3c2)cc1	?	16.3	/	17.7	/	/
CSc1ncccc1C(=O)OCC(=O)c1cc(C)n(CC2CCCO2)c1C (configuration not stated)	-28.7	-3.6	1.7	24.2	0.0	9.6
O=C1/C(=C/C=C/c2ccco2)SC(=S)N1c1ccc(O)cc1	-1.9	10.9	76.3*	2.9	0.7	-1.1
O=C(COC(=O)c1cccc(Br)c1)NCc1ccco1	-4.3	-7.2	65.0*	1.2	-0.2	0.7
CCc1cccc(NC(=O)c2sc3nc4n(c(=O)c3c2C)CCC4)c1	62.8*	2.0	/	95.0*	0.0	14.1
O=C1c2cccnc2C(=O)N1CO	0.9	0.5	/	6.4	/	-0.8
Cc1ccc(Cc2c(-c3ccccc3)nc3c(C)cc(Br)cn23)cc1	/	/	0.8	/	0.0	-0.5
